pIC50: −log10 of the molar value.
Legend:
[1] = molecular target: T1, ATP-dependent translocase ABCB1 (Homo sapiens, UniProt P08183); assay: Reversal of human MDR1-mediated multidrug resistance in mouse L5178Y cells expressing MDR1 assessed as forward scatter count measured by cell size ratio at 2 uM after 10 mins by flow cytometry; assay type: cell-based
Method in brief: (§1)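 Parental and MDR1-transfected L5178 cells at 2×10^6/mL in serum-free McCoy's 5A. Compound (0.5–20 µM; verapamil 22 µM as positive control) added 10 min at room temperature, then rhodamine 123 20 min at 37 °C. Cells washed twice, resuspended in PBS, flow cytometry on 10,000 cells (FSC, SSC, mean FL-1). FAR = (MDR treated/MDR control)/(parental treated/parental control); single representative experiment.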

[2] = molecular target: T1, ATP-dependent translocase ABCB1; assay: Reversal of human MDR1-mediated multidrug resistance in mouse L5178Y cells expressing MDR1 assessed as forward scatter count measured by cell size ratio at 20 uM after 10 mins by flow cytometry; assay type: cell-based; method in brief: as §1
[3] = molecular target: T1, ATP-dependent translocase ABCB1; assay: Reversal of human MDR1-mediated multidrug resistance in mouse L5178Y cells expressing MDR1 assessed as side scatter count measured by cell size ratio at 2 uM after 10 mins by flow cytometry; assay type: cell-based; method in brief: as §1
[4] = molecular target: T1, ATP-dependent translocase ABCB1; assay: Reversal of human MDR1-mediated multidrug resistance in mouse L5178Y cells expressing MDR1 assessed as side scatter count measured by cell size ratio at 20 uM after 10 mins by flow cytometry; assay type: cell-based; method in brief: as §1
[5] = molecular target: T1, ATP-dependent translocase ABCB1; assay: Reversal of human MDR1-mediated multidrug resistance in mouse L5178Y cells expressing MDR1 assessed as mean fluorescence intensity of rhodamine-123 uptake at 2 uM after 10 mins by flow cytometry; assay type: cell-based; method in brief: as §1
[6] = molecular target: T1, ATP-dependent translocase ABCB1; assay: Reversal of human MDR1-mediated multidrug resistance in mouse L5178Y cells expressing MDR1 assessed as mean fluorescence intensity of rhodamine-123 uptake at 20 uM after 10 mins by flow cytometry; assay type: cell-based; method in brief: as §1
[7] = molecular target: T1, ATP-dependent translocase ABCB1; assay: Reversal of human MDR1-mediated multidrug resistance in mouse L5178Y cells expressing MDR1 assessed as fluorescence activity ratio at 2 uM after 10 mins by rhodamine-123 exclusion test; assay type: cell-based; method in brief: as §1
[8] = molecular target: T1, ATP-dependent translocase ABCB1; assay: Reversal of human MDR1-mediated multidrug resistance in mouse L5178Y cells expressing MDR1 assessed as fluorescence activity ratio at 20 uM after 10 mins by rhodamine-123 exclusion test; assay type: cell-based; method in brief: as §1
L5178Y [9] = assay: Reversal of multidrug resistance in mouse L5178Y cells assessed as mean fluorescence intensity of rhodamine-123 uptake after 10 mins by flow cytometry; assay type: functional; method in brief: as §1
L5178Y [10] = assay: Reversal of human MDR1-mediated multidrug resistance in mouse L5178Y cells expressing MDR1 assessed as mean fluorescence intensity of rhodamine-123 uptake after 10 mins by flow cytometry; assay type: functional; method in brief: as §1
L5178Y [11] = assay: Antiproliferative activity against mouse L5178Y cells after 72 hrs by MTT assay; assay type: functional; conditions: read-out: ID50 (the source's name)
Method in brief: (§2)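 L5178 mouse T-cell lymphoma cells, parental or transfected with human MDR1 via pHa MDR1/A retrovirus. Transfected cells were kept under 60 ng/mL colchicine. Cells grew in McCoy's 5A with 10% heat-inactivated horse serum at 37 °C, 5% CO2. 1×10^4 cells/well with rising compound concentrations, 72 h at 37 °C. MTT 4 h, SDS 10% overnight, OD 550 nm (ref 630 nm). % inhibition vs cell/medium controls; ID50 mean ± SD of three experiments.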

L5178Y [12] = assay: Antiproliferative activity against multidrug resistance mouse L5178Y cells expressing human MDR1 after 72 hrs by MTT assay; assay type: functional; conditions: read-out: ID50 (the source's name); method in brief: as §2
[13] = Octanol-water partition coefficient, log D of the compound; assay type: physicochemical
L5178Y [14] = assay: Potentiation of doxorubicin-induced anticancer activity against mouse L5178Y cells expressing MDR1 assessed as fractional inhibitory concentration after 72 hrs by checkerboard microplate assay; assay type: functional
Method in brief: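 Checkerboard combination on MDR1-transfected L5178 lymphoma cells: doxorubicin diluted along one plate axis, resistance modifier along the other; 5×10^4 cells/well; 72 h at 37 °C in CO2 incubator; growth read by MTT staining. FIC = ID50 in combination/ID50 alone for each agent; summed FIX <0.5 synergism, 0.51–1 additive, 1–2 indifferent, >2 antagonism.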

[15] = molecular target: T1, ATP-dependent translocase ABCB1; assay: Reversal of human MDR1-mediated multidrug resistance in mouse L5178Y cells expressing MDR1 assessed as forward scatter count measured by cell size ratio at 0.5 uM after 10 mins by flow cytometry; assay type: cell-based; method in brief: as §1
[16] = molecular target: T1, ATP-dependent translocase ABCB1; assay: Reversal of human MDR1-mediated multidrug resistance in mouse L5178Y cells expressing MDR1 assessed as forward scatter count measured by cell size ratio at 1 uM after 10 mins by flow cytometry; assay type: cell-based; method in brief: as §1
[17] = molecular target: T1, ATP-dependent translocase ABCB1; assay: Reversal of human MDR1-mediated multidrug resistance in mouse L5178Y cells expressing MDR1 assessed as side scatter count measured by cell size ratio at 0.5 uM after 10 mins by flow cytometry; assay type: cell-based; method in brief: as §1
[18] = molecular target: T1, ATP-dependent translocase ABCB1; assay: Reversal of human MDR1-mediated multidrug resistance in mouse L5178Y cells expressing MDR1 assessed as side scatter count measured by cell size ratio at 1 uM after 10 mins by flow cytometry; assay type: cell-based; method in brief: as §1
[19] = molecular target: T1, ATP-dependent translocase ABCB1; assay: Reversal of human MDR1-mediated multidrug resistance in mouse L5178Y cells expressing MDR1 assessed as mean fluorescence intensity of rhodamine-123 uptake at 0.5 uM after 10 mins by flow cytometry; assay type: cell-based; method in brief: as §1
[20] = molecular target: T1, ATP-dependent translocase ABCB1; assay: Reversal of human MDR1-mediated multidrug resistance in mouse L5178Y cells expressing MDR1 assessed as mean fluorescence intensity of rhodamine-123 uptake at 1 uM after 10 mins by flow cytometry; assay type: cell-based; method in brief: as §1
[21] = molecular target: T1, ATP-dependent translocase ABCB1; assay: Reversal of human MDR1-mediated multidrug resistance in mouse L5178Y cells expressing MDR1 assessed as fluorescence activity ratio at 0.5 uM after 10 mins by rhodamine-123 exclusion test; assay type: cell-based; method in brief: as §1
[22] = molecular target: T1, ATP-dependent translocase ABCB1; assay: Reversal of human MDR1-mediated multidrug resistance in mouse L5178Y cells expressing MDR1 assessed as fluorescence activity ratio at 1 uM after 10 mins by rhodamine-123 exclusion test; assay type: cell-based; method in brief: as §1
L5178Y [23] = assay: Reversal of human MDR1-mediated multidrug resistance in mouse L5178Y cells expressing MDR1 fluorescence activity ratio of rhodamine-123 uptake after 10 mins by flow cytometry

T1 sequence (P08183 whole entry): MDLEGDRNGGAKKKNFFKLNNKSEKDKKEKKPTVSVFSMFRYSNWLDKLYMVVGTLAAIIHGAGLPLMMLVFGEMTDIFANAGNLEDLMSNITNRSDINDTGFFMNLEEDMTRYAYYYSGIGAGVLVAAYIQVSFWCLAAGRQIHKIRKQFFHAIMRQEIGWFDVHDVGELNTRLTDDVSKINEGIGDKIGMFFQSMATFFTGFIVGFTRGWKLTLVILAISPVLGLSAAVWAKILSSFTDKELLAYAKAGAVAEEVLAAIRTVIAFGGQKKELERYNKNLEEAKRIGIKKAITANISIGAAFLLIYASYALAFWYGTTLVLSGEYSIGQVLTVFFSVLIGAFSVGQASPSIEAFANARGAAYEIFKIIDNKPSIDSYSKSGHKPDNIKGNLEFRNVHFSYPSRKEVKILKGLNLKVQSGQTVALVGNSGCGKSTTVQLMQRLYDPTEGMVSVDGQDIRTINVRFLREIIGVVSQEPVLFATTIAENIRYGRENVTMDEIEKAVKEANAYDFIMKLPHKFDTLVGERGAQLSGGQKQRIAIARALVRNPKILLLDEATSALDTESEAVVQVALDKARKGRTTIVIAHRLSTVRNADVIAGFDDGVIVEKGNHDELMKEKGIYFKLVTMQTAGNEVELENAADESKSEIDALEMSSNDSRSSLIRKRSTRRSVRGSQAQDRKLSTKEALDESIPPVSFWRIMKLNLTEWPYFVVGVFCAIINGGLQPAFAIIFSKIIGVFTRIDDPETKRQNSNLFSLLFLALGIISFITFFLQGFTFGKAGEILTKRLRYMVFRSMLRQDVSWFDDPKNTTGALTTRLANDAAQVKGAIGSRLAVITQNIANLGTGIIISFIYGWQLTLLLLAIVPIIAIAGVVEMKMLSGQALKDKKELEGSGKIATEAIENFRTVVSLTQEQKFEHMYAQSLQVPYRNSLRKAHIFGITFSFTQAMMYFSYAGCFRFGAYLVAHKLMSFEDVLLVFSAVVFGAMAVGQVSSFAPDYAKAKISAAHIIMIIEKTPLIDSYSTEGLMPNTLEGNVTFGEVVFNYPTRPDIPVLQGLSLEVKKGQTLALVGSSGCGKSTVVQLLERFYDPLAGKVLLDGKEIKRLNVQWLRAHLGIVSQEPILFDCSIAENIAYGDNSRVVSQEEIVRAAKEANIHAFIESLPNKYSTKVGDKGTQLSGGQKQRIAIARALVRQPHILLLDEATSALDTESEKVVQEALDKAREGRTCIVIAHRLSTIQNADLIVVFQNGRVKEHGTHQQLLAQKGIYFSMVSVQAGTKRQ

Row | SMILES | Activity [1] | Activity [2] | Activity [3] | Activity [4] | Activity [5] | Activity [6] | Activity [7] | Activity [8] | Activity (L5178Y [9]) | Activity (L5178Y [10]) | pIC50 (L5178Y [11]) | pIC50 (L5178Y [12]) | logD [13] | fractional inhibitory concentration index (FICI) (L5178Y [14]) | also measured
1 | C[C@H](C/C=C/C(C)(C)O)[C@H]1CC[C@@]2(C)[C@@H]3[C@@H](O)C=C4[C@@H](CC[C@H](O)[C@]4(C)CO)[C@]3(C)CC[C@]12C [BALSAMINAGENIN A] | 441.8 | 447.4 | 261.2 | 257.6 | 13.95 | 579.8 | 1.07 | 44.3 | 959.5 | 10.6 | 4.71 | 4.59 | 5.2 | – | –
2 | COC(C)(C)/C=C/C[C@@H](C)[C@H]1CC[C@@]2(C)[C@@H]3[C@@H](O)C=C4[C@@H](CC[C@H](O)[C@]4(C)CO)[C@]3(C)CC[C@]12C [BALSAMINAGENIN B] | 428.7 | 454.4 | 261.1 | 238.6 | 78.4 | 1365.1 | 5.98 | 104.2 | 959.5 | 10.6 | 4.81 | 4.77 | 5.8 | 0.18 | –
3 | COC(C)(C)/C=C/C[C@@H](C)[C@H]1CC[C@@]2(C)[C@@H]3[C@@H](O[C@H]4O[C@@H](CO)[C@H](O)[C@H](O)[C@@H]4O)C=C4[C@@H](CC[C@H](O)C4(C)C)[C@]3(C)CC[C@]12C [BALSAMINOSIDE A] | 429.6 | 441.6 | 253.8 | 249.7 | 19 | 1171.1 | 1.45 | 89.4 | 959.5 | 10.6 | 5.08 | 4.68 | 5.3 | 0.37 | –
4 | CO[C@H]1C=C2[C@@H](CC[C@H](O)C2(C)C)[C@]2(C)CC[C@]3(C)[C@@H]([C@H](C)C[C@@H](O)C=C(C)C)CC[C@@]3(C)[C@H]12 [KARAVELAGENIN C] | 468.8 | 551.8 | 215.4 | 206.8 | 365.7 | 399.5 | 42.1 | 46 | 1034.3 | 9.5 | 5.20 | 4.77 | 7.3 | 0.28 | Activity [15]: 456.4; Activity [16]: 460.7; Activity [17]: 215.3; Activity [18]: 217.8; Activity [19]: 12.7; Activity [20]: 130; Activity [21]: 1.5; Activity [22]: 15
5 | CO[C@H]1C=C2[C@@H](CC[C@H](O)C2(C)C)[C@]2(C)CC[C@]3(C)[C@@H]([C@H](C)C[C@H](C=C(C)C)OC(C)=O)CC[C@@]3(C)[C@H]12 [KARAVOATE A] | 470.2 | 518.1 | 254.9 | 222.4 | 671.2 | 612.7 | 35.2 | 34.2 | – | – | 4.59 | 4.46 | 8 | 0.44 | –
6 | CO[C@H]1C=C2[C@@H](CC[C@H](OC(C)=O)C2(C)C)[C@]2(C)CC[C@]3(C)[C@@H]([C@H](C)C[C@H](C=C(C)C)OC(C)=O)CC[C@@]3(C)[C@H]12 [KARAVOATE B] | 454.9 | 462.9 | 247 | 249.3 | 102.1 | 671.2 | 5.7 | 37.5 | – | – | 4.31 | 4.22 | 8.6 | – | –
7 | CCC(=O)O[C@@H](C=C(C)C)C[C@@H](C)[C@H]1CC[C@@]2(C)[C@@H]3[C@@H](OC)C=C4[C@@H](CC[C@H](O)C4(C)C)[C@]3(C)CC[C@]12C [KARAVOATE C] | 466.3 | 481.3 | 249.9 | 242.5 | 30.3 | 726.8 | 1.7 | 40.6 | – | – | 4.38 | 4.36 | 8.3 | – | –
8 | CCC(=O)O[C@H]1CC[C@@H]2C(=C[C@H](OC)[C@@H]3[C@@]2(C)CC[C@]2(C)[C@@H]([C@H](C)C[C@H](C=C(C)C)OC(=O)CC)CC[C@@]32C)C1(C)C [KARAVOATE D] | 454 | 463.1 | 237.9 | 230.8 | 16.2 | 42.3 | 0.9 | 2.4 | – | – | < 3.88 | < 3.88 | 8.9 | – | –
9 | CCCC(=O)O[C@@H](C=C(C)C)C[C@@H](C)[C@H]1CC[C@@]2(C)[C@@H]3[C@@H](OC)C=C4[C@@H](CC[C@H](O)C4(C)C)[C@]3(C)CC[C@]12C [KARAVOATE E] | 448.7 | 461.9 | 235.9 | 236.3 | 18 | 388.7 | 1 | 21.7 | – | – | 4.29 | 4.13 | 8.7 | – | –
10 | COc1ccc(CCN(C)CCCC(C#N)(c2ccc(OC)c(OC)c2)C(C)C)cc1OC (stereo unspecified) [VERAPAMIL] | – | – | – | – | – | – | – | – | – | 97.1 | – | – | – | – | FAR (L5178Y [23]): 7.4

— ChEMBL document CHEMBL1152588, “New potent P-glycoprotein modulators with the cucurbitane scaffold and their synergistic interaction with doxorubicin on resistant cancer cells” (Bioorg Med Chem, 2009)
